This note sets out measurements from ChEMBL document CHEMBL1781905, “Discovery and optimization of N-acyl and N-aroylpyrazolines as B-Raf kinase inhibitors” (Bioorg Med Chem Lett, 2010).

The IC50 is the midpoint of a concentration-inhibition curve.

Test [1] deals with T1, Serine/threonine-protein kinase B-raf (Homo sapiens, UniProt P15056, V600E). The test can be described thus: Inhibition of human B-Raf V600E mutant after 3 hrs. A digest of the protocol: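 Radiometric assay using 20 nM B-Raf V600E. It measures phosphorylation of a biotinylated surrogate peptide by ³³P-ATP in 50 mM HEPES pH 7.5 with 10 mM DTT and 50 mM MnCl₂ at 30 °C for 3 h. The reaction is stopped with 100 mM EDTA, captured 2 h on a streptavidin FlashPlate and scintillation-counted.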

Test [2] concerns the target T1, Serine/threonine-protein kinase B-raf. The test can be described thus: Inhibition of B-Raf V600E mutant-mediated ERK phosphorylation in human A375 cells after 3 hrs by immunoblotting method. As to conditions: in the assay text read “whole cell ELISA” for “immunoblotting method”. The test is classed as cell-based, A-375. A digest of the protocol:
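A375 (B-Raf V600E) cells are seeded overnight, then exposed to inhibitors for 3 h at 37 °C. Cells are fixed, permeabilized and blocked overnight. They are probed 1 h with anti-phospho-ERK antibody, then with HRP-linked reagent. The TMB substrate is read as optical density at 650 nm.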
A general note: A western blot detects proteins with antibodies after separation by electrophoresis.

Test [3] deals with Mast/stem cell growth factor receptor Kit (Homo sapiens, UniProt P10721). As to the kind of experiment: Inhibition of KIT2.
Test [4] concerns the target Fibroblast growth factor receptor 1 (Homo sapiens, UniProt P11362). The test can be described thus: Inhibition of FGFR1.
The target in test [5] is RAC-beta serine/threonine-protein kinase (Homo sapiens, UniProt P31751). The test can be described thus: Inhibition of AKT2.
The target in test [6] is T2, Receptor-type tyrosine-protein kinase FLT3 (Homo sapiens, UniProt P36888).
T2 sequence (P36888 whole entry): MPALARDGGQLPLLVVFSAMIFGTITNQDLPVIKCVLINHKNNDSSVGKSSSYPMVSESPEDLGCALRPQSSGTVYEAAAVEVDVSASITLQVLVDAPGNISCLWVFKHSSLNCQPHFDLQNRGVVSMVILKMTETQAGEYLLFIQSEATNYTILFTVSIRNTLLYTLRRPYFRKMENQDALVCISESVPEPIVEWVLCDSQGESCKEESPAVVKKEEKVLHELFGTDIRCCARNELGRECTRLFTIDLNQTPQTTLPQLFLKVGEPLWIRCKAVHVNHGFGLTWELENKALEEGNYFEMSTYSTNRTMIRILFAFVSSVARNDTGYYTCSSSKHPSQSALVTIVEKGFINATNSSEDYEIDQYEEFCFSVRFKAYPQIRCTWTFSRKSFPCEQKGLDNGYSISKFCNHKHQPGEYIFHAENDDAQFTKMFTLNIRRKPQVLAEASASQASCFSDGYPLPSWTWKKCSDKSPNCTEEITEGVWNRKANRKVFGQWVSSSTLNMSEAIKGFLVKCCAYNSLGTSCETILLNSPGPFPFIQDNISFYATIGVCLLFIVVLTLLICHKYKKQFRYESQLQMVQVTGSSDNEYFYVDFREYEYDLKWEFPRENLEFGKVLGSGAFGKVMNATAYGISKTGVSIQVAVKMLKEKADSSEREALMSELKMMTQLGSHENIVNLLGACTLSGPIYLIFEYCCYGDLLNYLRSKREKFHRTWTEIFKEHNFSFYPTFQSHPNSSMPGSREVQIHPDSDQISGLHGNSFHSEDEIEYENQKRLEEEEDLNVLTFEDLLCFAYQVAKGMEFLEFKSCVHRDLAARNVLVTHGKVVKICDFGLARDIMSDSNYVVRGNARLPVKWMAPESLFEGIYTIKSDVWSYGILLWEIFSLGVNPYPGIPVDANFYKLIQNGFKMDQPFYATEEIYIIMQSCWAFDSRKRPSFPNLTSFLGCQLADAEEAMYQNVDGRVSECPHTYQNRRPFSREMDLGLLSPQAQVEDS
As to the kind of experiment: Inhibition of FLT3.

Test [7] addresses Vascular endothelial growth factor receptor 2 (Homo sapiens, UniProt P35968). As to the kind of experiment: Inhibition of KDR.
The target of test [8] is Macrophage colony-stimulating factor 1 receptor (Homo sapiens, UniProt P07333). The test can be described thus: Inhibition of CSF1R.
The species named for a further test is Homo sapiens. As to the kind of experiment: Selectivity ratio of IC50 for wild type human B-Raf to IC50 for human B-Raf V600E mutant.

T1 sequence (P15056 2-766 V600E limits assumed): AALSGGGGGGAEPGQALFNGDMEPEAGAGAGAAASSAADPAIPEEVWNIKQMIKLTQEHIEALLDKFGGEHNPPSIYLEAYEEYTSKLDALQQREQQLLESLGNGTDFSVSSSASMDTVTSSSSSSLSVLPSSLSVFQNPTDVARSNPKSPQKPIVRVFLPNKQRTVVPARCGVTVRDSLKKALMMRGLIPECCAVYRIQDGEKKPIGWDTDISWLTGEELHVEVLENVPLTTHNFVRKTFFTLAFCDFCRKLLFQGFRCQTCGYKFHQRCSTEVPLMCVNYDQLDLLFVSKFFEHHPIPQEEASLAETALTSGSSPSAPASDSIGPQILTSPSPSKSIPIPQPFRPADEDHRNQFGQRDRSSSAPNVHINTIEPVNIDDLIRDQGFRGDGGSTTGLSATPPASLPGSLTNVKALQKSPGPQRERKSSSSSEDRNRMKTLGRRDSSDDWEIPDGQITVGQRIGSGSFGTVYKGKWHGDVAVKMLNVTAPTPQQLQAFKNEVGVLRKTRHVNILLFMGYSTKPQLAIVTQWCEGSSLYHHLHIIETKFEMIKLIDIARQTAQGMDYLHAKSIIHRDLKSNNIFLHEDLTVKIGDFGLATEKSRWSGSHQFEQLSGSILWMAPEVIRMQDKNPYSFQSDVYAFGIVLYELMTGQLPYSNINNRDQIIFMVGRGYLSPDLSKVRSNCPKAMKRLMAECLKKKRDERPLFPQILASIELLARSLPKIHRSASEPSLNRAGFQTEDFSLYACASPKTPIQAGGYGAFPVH
Sequence of Vascular endothelial growth factor receptor 2 (P35968 whole entry): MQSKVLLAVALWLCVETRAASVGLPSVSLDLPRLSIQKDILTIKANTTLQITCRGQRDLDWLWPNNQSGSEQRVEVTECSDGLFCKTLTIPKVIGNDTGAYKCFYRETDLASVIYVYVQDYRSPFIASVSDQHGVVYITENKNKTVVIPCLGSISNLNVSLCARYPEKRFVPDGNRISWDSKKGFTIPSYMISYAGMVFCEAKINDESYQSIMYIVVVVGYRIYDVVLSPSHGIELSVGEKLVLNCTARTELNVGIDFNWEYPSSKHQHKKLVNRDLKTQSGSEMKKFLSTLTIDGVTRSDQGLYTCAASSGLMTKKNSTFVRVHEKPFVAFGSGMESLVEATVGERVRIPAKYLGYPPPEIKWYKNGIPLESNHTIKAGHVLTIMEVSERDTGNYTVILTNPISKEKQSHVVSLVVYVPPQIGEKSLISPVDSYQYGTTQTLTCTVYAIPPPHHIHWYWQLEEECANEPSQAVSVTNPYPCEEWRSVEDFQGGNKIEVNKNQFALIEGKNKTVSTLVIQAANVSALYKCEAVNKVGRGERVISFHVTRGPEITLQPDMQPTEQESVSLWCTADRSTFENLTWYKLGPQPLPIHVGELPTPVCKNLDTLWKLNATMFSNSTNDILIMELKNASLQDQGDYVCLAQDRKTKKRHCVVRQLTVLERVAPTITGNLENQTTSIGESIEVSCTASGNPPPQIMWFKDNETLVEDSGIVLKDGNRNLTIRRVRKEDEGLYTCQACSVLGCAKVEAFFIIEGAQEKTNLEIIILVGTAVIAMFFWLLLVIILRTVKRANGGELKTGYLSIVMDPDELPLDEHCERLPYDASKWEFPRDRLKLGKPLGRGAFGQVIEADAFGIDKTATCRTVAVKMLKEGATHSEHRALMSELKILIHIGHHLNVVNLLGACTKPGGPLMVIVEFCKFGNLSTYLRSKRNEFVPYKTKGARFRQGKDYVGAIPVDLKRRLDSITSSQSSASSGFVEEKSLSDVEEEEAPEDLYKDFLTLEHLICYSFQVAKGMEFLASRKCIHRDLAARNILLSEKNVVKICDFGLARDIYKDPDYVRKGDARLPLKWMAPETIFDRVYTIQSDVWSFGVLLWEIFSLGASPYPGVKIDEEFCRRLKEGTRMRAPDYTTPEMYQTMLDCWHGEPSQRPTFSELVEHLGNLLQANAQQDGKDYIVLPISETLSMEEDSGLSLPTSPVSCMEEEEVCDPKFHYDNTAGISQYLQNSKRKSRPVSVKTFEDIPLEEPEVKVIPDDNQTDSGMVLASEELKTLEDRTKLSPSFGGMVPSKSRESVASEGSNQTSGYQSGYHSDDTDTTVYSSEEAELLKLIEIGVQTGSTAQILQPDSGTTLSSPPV
Sequence of Macrophage colony-stimulating factor 1 receptor (P07333 whole entry): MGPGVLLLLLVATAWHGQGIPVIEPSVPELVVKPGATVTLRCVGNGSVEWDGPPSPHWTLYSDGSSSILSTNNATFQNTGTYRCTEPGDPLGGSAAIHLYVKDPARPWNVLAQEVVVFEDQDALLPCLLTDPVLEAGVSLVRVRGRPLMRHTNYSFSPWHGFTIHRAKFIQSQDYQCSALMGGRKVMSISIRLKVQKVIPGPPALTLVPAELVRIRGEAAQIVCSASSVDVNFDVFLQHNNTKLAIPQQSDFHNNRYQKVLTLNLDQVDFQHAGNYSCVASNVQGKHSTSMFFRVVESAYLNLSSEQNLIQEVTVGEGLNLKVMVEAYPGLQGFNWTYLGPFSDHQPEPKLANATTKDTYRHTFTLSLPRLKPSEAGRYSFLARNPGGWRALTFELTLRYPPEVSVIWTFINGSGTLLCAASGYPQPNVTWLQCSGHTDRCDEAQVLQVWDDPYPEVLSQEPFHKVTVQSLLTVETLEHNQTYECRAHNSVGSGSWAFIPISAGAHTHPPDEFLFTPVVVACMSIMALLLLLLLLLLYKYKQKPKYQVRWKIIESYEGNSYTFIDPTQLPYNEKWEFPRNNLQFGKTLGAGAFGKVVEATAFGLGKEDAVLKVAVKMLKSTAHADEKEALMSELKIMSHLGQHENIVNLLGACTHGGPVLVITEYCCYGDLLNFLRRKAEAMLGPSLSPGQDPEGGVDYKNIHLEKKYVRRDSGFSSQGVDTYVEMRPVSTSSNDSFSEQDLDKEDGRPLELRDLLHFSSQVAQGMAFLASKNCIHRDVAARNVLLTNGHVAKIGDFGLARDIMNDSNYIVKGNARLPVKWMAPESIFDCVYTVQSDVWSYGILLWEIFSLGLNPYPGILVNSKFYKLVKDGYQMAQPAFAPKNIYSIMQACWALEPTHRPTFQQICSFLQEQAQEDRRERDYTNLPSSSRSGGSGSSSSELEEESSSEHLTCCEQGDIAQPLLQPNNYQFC
Sequence of Mast/stem cell growth factor receptor Kit (P10721 whole entry): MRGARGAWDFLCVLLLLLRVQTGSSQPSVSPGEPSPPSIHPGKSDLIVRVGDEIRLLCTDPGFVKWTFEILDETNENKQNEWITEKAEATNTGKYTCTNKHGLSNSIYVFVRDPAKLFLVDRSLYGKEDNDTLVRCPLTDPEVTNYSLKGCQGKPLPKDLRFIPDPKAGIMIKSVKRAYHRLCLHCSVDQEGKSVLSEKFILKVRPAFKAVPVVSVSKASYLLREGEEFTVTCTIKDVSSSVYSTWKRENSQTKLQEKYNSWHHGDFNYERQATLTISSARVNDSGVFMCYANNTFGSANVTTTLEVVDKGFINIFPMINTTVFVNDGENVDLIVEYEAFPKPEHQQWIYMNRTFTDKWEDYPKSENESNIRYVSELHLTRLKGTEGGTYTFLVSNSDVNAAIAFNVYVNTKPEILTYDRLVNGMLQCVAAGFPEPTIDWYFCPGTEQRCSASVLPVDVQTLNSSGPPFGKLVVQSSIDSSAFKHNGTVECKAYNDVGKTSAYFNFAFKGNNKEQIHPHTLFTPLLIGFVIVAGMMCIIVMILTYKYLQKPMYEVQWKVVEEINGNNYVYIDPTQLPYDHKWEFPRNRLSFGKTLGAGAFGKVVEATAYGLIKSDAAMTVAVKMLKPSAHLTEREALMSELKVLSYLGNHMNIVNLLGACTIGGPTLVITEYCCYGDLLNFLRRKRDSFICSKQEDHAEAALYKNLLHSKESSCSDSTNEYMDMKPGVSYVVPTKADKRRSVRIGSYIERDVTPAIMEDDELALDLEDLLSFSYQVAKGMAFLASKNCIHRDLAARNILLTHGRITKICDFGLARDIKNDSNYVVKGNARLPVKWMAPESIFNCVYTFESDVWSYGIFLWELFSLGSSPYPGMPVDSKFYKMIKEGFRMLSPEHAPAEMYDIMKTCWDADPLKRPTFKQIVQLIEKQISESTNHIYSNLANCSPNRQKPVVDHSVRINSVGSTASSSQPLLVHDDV
Sequence of RAC-beta serine/threonine-protein kinase (P31751 whole entry): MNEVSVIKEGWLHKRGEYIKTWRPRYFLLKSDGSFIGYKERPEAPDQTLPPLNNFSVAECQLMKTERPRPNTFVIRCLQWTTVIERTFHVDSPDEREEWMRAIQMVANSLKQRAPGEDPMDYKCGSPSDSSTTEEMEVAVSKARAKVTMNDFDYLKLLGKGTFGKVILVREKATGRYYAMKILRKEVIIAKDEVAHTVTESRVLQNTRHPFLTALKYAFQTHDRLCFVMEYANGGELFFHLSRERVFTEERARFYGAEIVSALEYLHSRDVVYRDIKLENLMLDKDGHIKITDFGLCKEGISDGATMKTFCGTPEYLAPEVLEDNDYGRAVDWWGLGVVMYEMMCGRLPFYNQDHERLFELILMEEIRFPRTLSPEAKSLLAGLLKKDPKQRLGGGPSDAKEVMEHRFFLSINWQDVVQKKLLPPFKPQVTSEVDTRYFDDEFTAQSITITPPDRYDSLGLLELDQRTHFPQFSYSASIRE

`O=S(=O)(c1ccc(-c2cccnc2)s1)N1N=C(c2cccnc2)CC1c1ccccc1O` (centres undefined): the IC50 is 2000 nM in [1] and more than 10000 nM in test [2].
The like results for `O=C(c1ccc(-c2cccnc2)s1)N1N=C(c2cccnc2)CC1c1ccccc1O` (single isomer, unassigned; early eluting) were, in that order, 1200 nM and 14000 nM.
In [1], `O=C(c1ccccc1-c1ccc(F)cc1)N1N=C(c2cccnc2)CC1c1ccccc1O` (centres undefined) had an IC50 of more than 10000 nM.
On to `N#Cc1ccccc1S(=O)(=O)N1N=C(c2cccnc2)CC1c1ccccc1O` (centres undefined), for which, in [1], the IC50 amounted to 450 nM.
In turn, `O=C(c1ccc(F)cc1C(F)(F)F)N1N=C(c2cccnc2)CC1c1ccccc1O` (centres undefined) had an IC50 in test [1] of more than 10000 nM.
In [1], `O=C(c1cccc2c(F)cccc12)N1N=C(c2cccnc2)CC1c1ccccc1O` (centres undefined) came in with an IC50 of more than 10000 nM.
As to `O=C(c1cc(F)cc(C(F)(F)F)c1)N1N=C(c2cccnc2)CC1c1ccccc1O` (centres undefined), the results for the IC50 in test [1] and in test [2] were 110 nM and 9500 nM, respectively.
As for `CCOc1cccc2cc(C(=O)N3N=C(c4cccnc4)CC3c3ccccc3O)oc12` (centres undefined), the IC50 in [3] is more than 10000 nM; in [4] it was more than 10000 nM; in [5], more than 10000 nM; in test [1] it was 25.7 nM; in [6] it was more than 10000 nM; in test [7], more than 10000 nM. The IC50 was 3500 nM in [2] and more than 10000 nM in [8].
Consider `O=C(c1cncc(-c2cccs2)c1)N1N=C(c2cccnc2)CC1c1ccccc1O` (centres undefined), for which the IC50 in test [1] is 260 nM; in [2] it was more than 10000 nM.
The like results for `O=C(c1cc2c(s1)CCC2)N1N=C(c2cccnc2)CC1c1ccccc1O` (centres undefined) were, in that order, 6.9 nM and 920 nM.
Take `O=C(c1cc(-c2cccs2)n[nH]1)N1N=C(c2cccnc2)CC1c1ccccc1O` (centres undefined): the 50% inhibitory concentration (IC50) came out at 10.3 nM in test [1] and 410 nM in [2].
Take `O=C(c1cc(-c2ccc(Cl)cc2)cs1)N1N=C(c2cccnc2)CC1c1ccccc1O` (centres undefined): the IC50 in test [1] worked out at 216 nM.
With `O=C(c1cccc(-n2cccn2)c1)N1N=C(c2cccnc2)CC1c1ccccc1O` (centres undefined), the IC50 was more than 10000 nM in test [3]; more than 10000 nM in [4]; more than 10000 nM in test [5]; 42 nM in test [1]; more than 10000 nM in test [6]; more than 10000 nM in test [7]. Moreover, the IC50 was 8700 nM in test [2] and more than 10000 nM in [8].
On to `O=C(c1ccc(-c2ccccc2)[nH]1)N1N=C(c2cccnc2)CC1c1ccccc1O` (centres undefined), for which the IC50 in test [1] worked out at 41.5 nM; in [2], 1100 nM.
The like results for `O=C(c1ccc(-c2ccccc2)o1)N1N=C(c2cccnc2)CC1c1ccccc1O` (centres undefined) were, in that order, 16 nM and 1700 nM.
With `O=C(c1cccs1)N1N=C(c2cccnc2)CC1c1ccccc1O` (centres undefined), the IC50 in test [3] is more than 10000 nM; in test [4], more than 10000 nM; in test [5], more than 10000 nM; in test [1] it was 24.2 nM; in test [6], more than 10000 nM; in test [7], more than 10000 nM. Moreover, the results for the IC50 in [2] and in test [8] were 1500 nM and more than 10000 nM, respectively. Moreover, in the test filed under Homo sapiens, the Ratio IC50 is less than 2.
For the compound `O=C(c1cc(-c2ccccc2)on1)N1N=C(c2cccnc2)CC1c1ccccc1O` (centres undefined), the values for the half-inhibitory concentration (IC50) in [1] and in [2] were 8 nM and 810 nM, respectively.
The corresponding values for `O=C(c1cc(-c2ccccc2O)on1)N1N=C(c2cccnc2)CC1c1ccccc1O` (centres undefined) are 14.3 nM and 130 nM.
The corresponding values for `O=C(c1ccc(-c2cccnc2)s1)N1N=C(c2cccnc2)CC1c1ccccc1O` (single isomer, unassigned; later eluting) are 15 nM and 280 nM.
Regarding `O=C(c1[nH]nc2c1CCC2)N1N=C(c2cccnc2)CC1c1ccccc1O` (centres undefined), the IC50 turned out to be 7 nM in test [1] and 350 nM in test [2].
As for `O=C(c1ccc(-c2cccnc2)s1)N1N=C(c2cccnc2)CC1c1ccccc1O` (centres undefined) [listing 1 of 2 here], the Ratio IC50 in the test listed under Homo sapiens is less than 2.
Consider `O=C(CC1CC1)N1N=C(c2cccnc2)CC1c1ccccc1O` (centres undefined), for which the IC50 in test [1] came to 83 nM; in test [2], 8000 nM.
For `O=C(c1ccc(Br)o1)N1N=C(c2cccnc2)CC1c1ccccc1O` (centres undefined), the IC50 in test [3] is more than 10000 nM; in test [4], more than 10000 nM; in [5], more than 10000 nM; in test [1] it was 7.9 nM; in test [6] it was more than 10000 nM; in test [7] it was more than 10000 nM. For the same compound, the concentration for half-maximal inhibition (IC50) is 1400 nM in [2] and more than 10000 nM in test [8].
In [1], `O=C(c1ccc(-c2ccc(Cl)cc2)s1)N1N=C(c2cccnc2)CC1c1ccccc1O` (centres undefined) displayed an IC50 of 140 nM.
Take `O=C(c1ccc(-c2cccnc2)s1)N1N=C(c2cccnc2)CC1c1ccccc1O` (centres undefined) [listing 2 of 2 here]: the IC50 in [1] was found to be 18.7 nM; in test [2], 180 nM.
`COc1ccc(-c2cc(C(=O)N3N=C(c4cccnc4)CC3c3ccccc3O)no2)cc1` (centres undefined): the IC50 stood at 15.4 nM in test [1] and 460 nM in test [2].
As to `O=C(c1ccc([N+](=O)[O-])o1)N1N=C(c2cccnc2)CC1c1ccccc1O` (centres undefined), the half-inhibitory concentration (IC50) in test [1] was 130 nM.
For the compound `Cc1nc(-c2cnccn2)sc1C(=O)N1N=C(c2cccnc2)CC1c1ccccc1O` (centres undefined), the IC50 was 6.5 nM in test [1] and 710 nM in test [2].
The corresponding values for `O=C(c1cc(-c2ccc3c(c2)OCCO3)n[nH]1)N1N=C(c2cccnc2)CC1c1ccccc1O` (centres undefined) are 10.7 nM and 240 nM.
`O=C(c1ccccc1Oc1ccccc1)N1N=C(c2cccnc2)CC1c1ccccc1O` (centres undefined) registered an IC50 in [1] of more than 10000 nM.
As for `O=C(c1cccc(-n2cnnn2)c1)N1N=C(c2cccnc2)CC1c1ccccc1O` (centres undefined), the IC50 in test [1] is 28 nM; in test [2], more than 10000 nM.
Turning to `Cc1nc(-c2cccnc2)sc1C(=O)N1N=C(c2cccnc2)CC1c1ccccc1O` (centres undefined), the IC50 worked out at 8.1 nM in test [1] and 940 nM in test [2].
The like results for `O=C(c1cc(-c2ccccc2)no1)N1N=C(c2cccnc2)CC1c1ccccc1O` (centres undefined) were, in that order, 8 nM and 1100 nM.
Turning to `Cc1ccc(-c2ccc(C(=O)N3N=C(c4cccnc4)CC3c3ccccc3O)o2)cc1` (centres undefined), the IC50 in test [1] came to 58 nM; in test [2], 2400 nM.
Take `O=C(c1cc(-c2ccco2)on1)N1N=C(c2cccnc2)CC1c1ccccc1O` (centres undefined): the figures for the IC50 in test [1] and in [2] were 5.6 nM and 970 nM, respectively.
`COc1cccc(-c2cc(C(=O)N3N=C(c4cccnc4)CC3c3ccccc3O)no2)c1` (centres undefined): the IC50 was found to be 6.7 nM in test [1] and 930 nM in test [2].
`O=C(c1ccc(C(F)(F)F)c(F)c1)N1N=C(c2cccnc2)CC1c1ccccc1O` (centres undefined) came in with an IC50 in test [1] of 660 nM.
As to `O=C(c1cn2c(n1)sc1ccccc12)N1N=C(c2cccnc2)CC1c1ccccc1O` (centres undefined), the values for the IC50 in [1] and in test [2] were 9.1 nM and 61 nM, respectively.
On to `O=C(c1ccc[nH]1)N1N=C(c2cccnc2)CC1c1ccccc1O` (centres undefined), for which the IC50 in test [3] is more than 10000 nM; in test [4] it was more than 10000 nM; in test [5] it was more than 10000 nM; in test [1] it was 22.6 nM; in test [6] it was more than 10000 nM; in test [7], more than 10000 nM. Moreover, the figures for the IC50 in [2] and in test [8] were 2000 nM and more than 10000 nM, respectively.
On to `O=C(c1ccc(F)c(C(F)(F)F)c1)N1N=C(c2cccnc2)CC1c1ccccc1O` (centres undefined), for which the IC50 in test [1] was determined as 200 nM; in test [2] it was 3800 nM.
As for `O=C(c1cccc(Oc2ccccc2)c1)N1N=C(c2cccnc2)CC1c1ccccc1O` (centres undefined), the 50% inhibitory concentration (IC50) in test [1] came out at 156 nM.
Same read-out and setting: as for `O=C(c1cccc(C(F)(F)F)c1F)N1N=C(c2cccnc2)CC1c1ccccc1O` (centres undefined), the figure is more than 10000 nM.
As to `Cc1nc(-c2ccccc2)sc1C(=O)N1N=C(c2cccnc2)CC1c1ccccc1O` (centres undefined), the IC50 worked out at 37.9 nM in [1] and 1300 nM in test [2].
Take `O=C(c1cc(-c2ccc3c(c2)OCO3)on1)N1N=C(c2cccnc2)CC1c1ccccc1O` (centres undefined): the IC50 was 8.6 nM in test [1] and 600 nM in test [2].
With `COc1ccc(-c2ccc(C(=O)N3N=C(c4cccnc4)CC3c3ccccc3O)o2)cc1` (centres undefined), the IC50 is 18 nM in [1] and 3700 nM in test [2].
